Laboratory results as given in ChEMBL document CHEMBL1139261, “Synthesis and biological evaluation of a series of tangeretin-derived chalcones” (Bioorg Med Chem Lett, 2009).
pIC50: −log10 of the molar value. Calls of active or inactive are those of the source. The rule behind the calls is not given here.

Assays:
KB [1] = test: Growth inhibition of human KB cells […] after 72 hrs by MTS assay; type: functional
Procedure, shortened: (§1)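 KB human buccal carcinoma cells incubated with chalcone for 72 h. Growth read by MTS assay and expressed as percent inhibition of cell growth.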

Leishmania donovani = test: Antileishmanial activity against Leishmania donovani MHOM/ET/1967/HU3 (LV9) promastigotes after 72 hrs by MTT assay; type: functional, organism-based
Procedure, shortened: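 Promastigotes of L. donovani LV9 clone (MHOM/ET/67/HU3) exposed to drug for 72 h. Viability read by MTT assay and IC50 derived.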

Leishmania amazonensis = test: Antileishmanial activity against Leishmania amazonensis LV9 ([…]/M1841) amastigotes infected in mouse macrophage after 30 hrs by MTT assay; type: functional, organism-based
Procedure, shortened: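 Intracellular amastigotes of L. amazonensis LV9 (MPROB/BR/1972/M1841), isolated from lesions and purified, grown inside murine macrophages. Compounds incubated with infected macrophages for 30 h. IC50 reported.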

[2] = Selectivity index, ratio of IC50 for mouse macrophage to IC50 for Leishmania amazonensis LV9 ([…]/M1841) amastigotes
Procedure, shortened: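 Selectivity index is the IC50 for cytotoxicity against murine macrophages divided by the IC50 against L. amazonensis LV9 intracellular amastigotes. Amastigotes were assayed after 30 h incubation of infected macrophages with drug.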

[3] = Inhibition of tubulin assembly at 200 uM
Procedure, shortened: (§2)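 Tubulin assembly followed by the Zavala and Guenard method, with compounds tested at 0.1 mg/ml (about 2 × 10^-4 M). IC50 is expressed as a ratio to the deoxypodophyllotoxin IC50.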

HL-60 [4] = test: Induction of apoptosis in human HL60 cells assessed as fold activation of caspase 3/7 at 10 uM; type: functional
Procedure, shortened: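 HL60 human leukemia cells treated with compound. Caspase 3/7 activity measured with DEVD-AMC substrate and given as fold activation at the optimal compound concentration.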

[5] = Inhibition of tubulin assembly assessed as ratio of IC50 for drug to IC50 for deoxypodophyllotoxin
[6] = Inhibition of tubulin assembly; procedure, shortened: as §2
KB [7] = test: Cytotoxicity against human KB cells; type: functional, cell-based; procedure, shortened: as §1
KB [8] = test: Antiproliferative activity against human KB cells after 72 hrs by MTS assay; type: functional, cell-based
HL-60 [9] = test: Induction of apoptosis in human HL60 cells assessed as fold activation of caspase 3/7 at 100 nM; type: functional
Procedure, shortened: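 HL60 human leukemia cells; caspase 3/7 activation measured using DEVD-AMC substrate; reported as fold activation at the optimal compound concentration.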

P388 = test: Cytotoxicity against mouse P388 cells; type: functional, cell-based

| inhibition [3] [%] | Structure (SMILES) | inhibition (INH) (KB [1]) [%] | pIC50 (Leishmania donovani) | Ratio IC50 [5] | Activity (Leishmania amazonensis) | pIC50 [6] | further results |
| --- | --- | --- | --- | --- | --- | --- | --- |
| – | COc1c(O)c(C(=O)/C=C/c2cccc([N+](=O)[O-])c2)c(OC)c(OC)c1OC | 31 | 5.36 | – | – | – | pIC50 (Leishmania amazonensis): 4.59; Ratio IC50 [2]: 2.5 |
| < 30 | COc1ccc(/C=C/C(=O)c2c(OC)c(OC)c(OC)c(OC)c2OC)cc1[N+](=O)[O-] | 19 | – | – | – | – | – |
| – | COc1ccc(/C=C/C(=O)c2c(O)c(OC)c(OC)c(OC)c2OC)cc1O | 49 | 4.60 | 3.8 | inactive | 4.89 | fold change (FC) (HL-60 [4]): 3.2 |
| < 30 | COc1ccc(/C=C/C(=O)c2c(O)c(OC)c(OC)c(OC)c2OC)cc1[N+](=O)[O-] | 43 | 5.28 | – | inactive | – | fold change (FC) (HL-60 [4]): 1.2 |
| < 30 | COc1ccc(/C=C/C(=O)c2c(OC)c(OC)c(OC)c(OC)c2OC)cc1O | 22 | 4.70 | – | – | – | – |
| – | COc1cc(C(=O)/C=C/c2cccc([N+](=O)[O-])c2)cc(OC)c1OC | 29 | 6.40 | – | – | – | pIC50 (Leishmania amazonensis): 4.59; Ratio IC50 [2]: 2.8 |
| – | COc1c(O)c(OC)c(C(=O)/C=C/c2ccccc2)c(O)c1OC [PEDICIN] | – | – | – | – | 3.52 | pIC50 (KB [7]): 4.67 |
| – | COc1ccc(/C=C/C(=O)c2c(O)c(OC)c(OC)c(OC)c2OC)cc1N | 40 | 4.36 | 4.1 | inactive | 4.85 | fold change (FC) (HL-60 [4]): 2.9 |
| – | COc1ccc(/C=C/C(=O)c2cc(OC)c(OC)c(OC)c2)cc1[N+](=O)[O-] | 44 | 5.55 | – | inactive | – | – |
| < 30 | COc1ccc(/C=C/C(=O)c2c(OC)c(OC)c(OC)c(OC)c2OC)cc1N | 29 | – | – | – | – | – |
| – | COc1ccc(/C=C/C(=O)c2cc(OC)c(OC)c(OC)c2)cc1N | 100 | – | 1 | – | 5.43 | pIC50 (KB [8]): 7.51; fold change (FC) (HL-60 [9]): 3.6 |
| – | COc1c(O)c(OC)c(OC)c(C(=O)/C=C/c2ccccc2)c1O [ISODIDYMOCARPIN] | – | – | – | – | – | pIC50 (P388): 4.95 |
| – | COc1ccc(/C=C/C(=O)c2cc(OC)c(OC)c(OC)c2)cc1O | 100 | – | 1.3 | – | 5.37 | pIC50 (KB [8]): 7.77; fold change (FC) (HL-60 [9]): 3.6 |
